GSTO1 counter: inhibitors of recombinant GSTO1, primary screen, counter-screen for RBBP9 inhibitor project, biochemical, fluorescence polarization. Glutathione S-transferase omega-1 (Homo sapiens), P78417. activity-based probe fluorescence polarization. inhibition, % at 5.96 µM. 300,000 tested, 1.1% active;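 active = inhibition above the campaign mean inhibition plus 3 SD, cut at about 35% in these data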;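 note: 0% = GSTO1-1 with DMSO and 100% = wells lacking GSTO1-1 enzyme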
Target sequence (P78417 whole entry, looked up): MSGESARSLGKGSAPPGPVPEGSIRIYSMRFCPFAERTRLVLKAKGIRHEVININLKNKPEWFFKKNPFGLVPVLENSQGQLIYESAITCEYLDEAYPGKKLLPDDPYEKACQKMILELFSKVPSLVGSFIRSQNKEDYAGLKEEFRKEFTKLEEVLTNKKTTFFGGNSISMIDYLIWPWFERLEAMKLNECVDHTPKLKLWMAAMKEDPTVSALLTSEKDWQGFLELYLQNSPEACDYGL
RBBP9 inhibitor: human RBBP9 inhibitors, primary screen, biochemical, fluorescence polarization, FP-Rh probe, HTS; Serine hydrolase RBBP9 (Homo sapiens), O75884; recombinant RBBP9; inhibition, % at 7.94 µM; 220,000 tested, 0.2% active;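 active = inhibition above the campaign mean of all tested compounds plus 3 SD, cut at about 14% in these data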;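 note: plate controls were DMSO wells with RBBP9 for no effect and wells lacking RBBP9 protein for full effect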
Target sequence (O75884 whole entry, looked up): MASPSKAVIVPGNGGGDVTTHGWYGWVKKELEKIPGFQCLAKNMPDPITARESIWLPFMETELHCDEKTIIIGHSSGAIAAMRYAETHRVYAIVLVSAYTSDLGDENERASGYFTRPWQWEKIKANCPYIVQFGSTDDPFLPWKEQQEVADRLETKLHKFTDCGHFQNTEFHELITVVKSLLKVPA
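System: RBBP9 protein / Buffer or medium: Tris/NaCl buffer pH 8.0 with 0.1% Pluronic / Probe or stimulus: Serine-hydrolase probe FP-Rh, 375 nM pre-mixing / Dosing: 7.94 µM single dose, 0.794% DMSO / Times: enzyme-compound preincubation 30 min, then probe labeling 45 min, 25 °C / Technique: fluorescence polarization (mP), excitation 525 nm, emission 598 nm / Replication: singlicate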
PRMT1 FP inh: PRMT1 methyltransferase inhibitors, primary screen, biochemical, fluorescence polarization; Protein arginine N-methyltransferase 1 (Homo sapiens), Q99873; recombinant PRMT1, activity-based probe fluorescence polarization; inhibition, % at 2.79 µM; 370,000 tested, 1.3% active; AID 652257, 2013;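 active = inhibition above about 21% made by adding two undisclosed values, limit read from the data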
PAD4 inh: human PAD4 inhibitors, primary screen, biochemical, fluorescence polarization, 1536-well format; Protein-arginine deiminase type-4 (Homo sapiens), Q9UM07; recombinant PAD4, RCA probe fluorescence polarization; inhibition, % at 6.36 µM; 330,000 tested, 0.41% active;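 active = percent inhibition above a cutoff equal to the mean of all tested compounds plus 3 SD, cut at about 15% in these data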;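 note: 0% = PAD4 with RCA probe and DMSO and 100% = probe without PAD4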
SIAE inh: human SIAE inhibitors, primary screen, biochemical, fluorescence polarization, FP-Rh probe, 1536-well HTS; Sialate O-acetylesterase (Homo sapiens), Q9HAT2; SIAE FP-Rh probe binding; inhibition, % at 9.66 µM; 370,000 tested, 0.69% active; AID 1053197, 2014;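 active = inhibition above a cutoff: mean of compounds within the control limits plus 3 SD of those, cut at about 17% in these data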;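 note: 0% = plate median of compound wells and 100% = probe without SIAE protein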
PRMT1 inh conf: PRMT1 methyltransferase inhibitors, confirmation, biochemical, fluorescence polarization, triplicate | shares compounds with PRMT1 FP inh | recombinant His-PRMT1, activity-based probe fluorescence polarization | inhibition, % at 2.79 µM | 3,300 tested, 42% active;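 active = mean inhibition across replicates above the hit cutoff derived for the earlier primary screen, cut at about 22% in these data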
SIAE confirm: human SIAE inhibitors, retest, confirmation, biochemical, fluorescence polarization, FP-Rh probe, triplicate | shares compounds with SIAE inh | SIAE FP-Rh activity-based probe | inhibition, % at 9.66 µM | 2,300 tested, 13% active | AID 1117263, 2014;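 active = mean inhibition of the replicates above the hit cutoff set in the primary screen, cut at about 17% in these data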;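 note: 0% = SIAE with DMSO and probe and 100% = probe without SIAE; inhibitors lower polarization as more probe stays unbound to SIAE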
The depositor's hits bear a star; nt = no result shown. Rows were chosen to be rich in hits. Some 2.7% of all compounds tested hit in one or more screens of this group.

SMILES	GSTO1 counter	RBBP9 inhibitor	PRMT1 FP inh	PAD4 inh	SIAE inh	PRMT1 inh conf	SIAE confirm
O=C(CSc1ccc(-c2ccco2)nn1)Nc1ccc(F)cc1F	4	nt	34*	1	19*	3	2
O=C1S/C(=C\C=C\c2ccco2)C(=O)N1c1ccccc1	2	2	40*	-7	21*	9	3
Cc1cc(C(=O)CSc2nnc(N)s2)c(C)n1CCc1ccc(F)cc1	3	0	3	-3	-3	nt	nt
O=C(CSc1ccc(-c2ccco2)nn1)N1CCCC1	10	3	11	-3	-8	nt	nt
Cc1cc[n+](-c2[nH]c(=O)sc2/C=N/NC([S-])=Nc2ccccc2)cc1C	25	0	56*	1	19*	26*	3
COc1ccc(NCc2cc3ccccc3[nH]c2=O)cc1	11	-6	2	-6	4	nt	nt
CCn1c(COc2ccc(C)cc2)nnc1SCC(=O)Nc1ccccc1-c1ccccc1	nt	nt	-1	nt	-7	nt	nt
O=C(NCc1ccccn1)C1Nc2ccc(OC(F)(F)F)cc2C2C=CCC12 (stereo not drawn)	2	nt	34*	-4	17*	4	1
N#Cc1ccc(N=c2ssnc2Cl)cc1	3	-7	91*	0	22*	97*	17*
Nc1c(C(=O)NCC2CCCO2)sc2nc3c(c(-c4ccco4)c12)CC/C3=C\c1ccco1 (stereo not drawn)	nt	3	36*	nt	23*	47*	16
c1cncc(-c2nnc3n2CCC3)c1	1	-8	-4	-3	0	nt	nt
O=c1nc2s/c(=C\c3ccc(-c4ccccc4[N+](=O)[O-])o3)c(=O)n2nc1-c1ccccc1	nt	-6	59*	nt	22*	7	6
COc1ccc(NC(=O)COC(=O)c2ccccc2SCC(=O)N2CCCC2)cc1	4	nt	5	4	3	nt	nt
Cc1cccc(N=C2NC(=O)/C(=C/C=C/c3ccco3)S2)c1C	16	3	29*	-8	18*	31*	6
O=C1c2cccc3c(O)ccc(c23)C(=O)N1Cc1ccco1	nt	9	158*	nt	20*	169*	21*
O=C(CCCSc1ccccc1)Nc1nc(-c2ccco2)c(-c2ccco2)s1	-9	-13	44*	-17	28*	2	-10
Cc1ccc2c(c1)N(Cc1cccc(Cl)c1)C(=O)c1cccnc1O2	-3	-10	3	3	-3	nt	nt
CCCCNC(=O)C1CCN(Cc2ccc(OCc3ccccc3)c(OC)c2)CC1	0	nt	-8	-3	7	nt	nt
O=C(COc1ccc2cc(Br)ccc2c1)N1CCCC1	-1	nt	4	-4	1	nt	nt
NS(=O)(=O)c1ccc(NC(=S)NC(=O)/C=C/c2ccco2)cc1	21	-9	56*	-7	19*	20	-10
O=S(=O)(c1ccc(F)cc1)N1CN(Cc2ccco2)c2nc3ccccc3nc21	7	-1	26*	6	34*	3	-2
CCN(CC)S(=O)(=O)c1cc(Cl)ccc1OC	14	2	3	-1	-2	nt	nt
Cc1ccc(C(=O)Nc2nc(-c3ccco3)c(-c3ccco3)s2)o1	nt	nt	38*	nt	41*	29*	-19
COc1cccc2c1C(=O)c1c(O)c3c(c(O)c1C2=O)CC(O)(C(=O)CO)CC3OC1CC(N(C)C)C(O)C(C)O1 (stereo not drawn)	nt	nt	193*	nt	61*	148*	40*
CC1CCN(c2ccc(NC(=O)c3ccc([N+](=O)[O-])o3)cc2)CC1	25	nt	5	-12	14	nt	nt
Cc1ccc(/C=C/C(=O)Nc2ccc(N(C)C)cc2)o1	4	4	2	2	3	nt	nt

Source: PubChem BioAssay (The Scripps Research Institute Molecular Screening Center)
